Experiment [1] relates to HT-29. Description: Cytotoxicity against human HT-29 cells assessed as growth inhibition after 48 hrs by WST-1 assay. Type of experiment: functional, cell-based. Conditions: HT-29, 48 h. The method in brief:
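HT-29 human colon cancer cells kept in RPMI 1640 with 10% FBS, penicillin, streptomycin and 2 mmol/L L-glutamine. Seeded at 0.4*10⁴/well, left overnight, then medium replaced with fresh medium holding the test concentrations for 48 h. WST-1 added, 4 h at 37 °C, formazan read at 450 nm. IC₅₀ taken relative to untreated controls; mean ± SD of three separate experiments.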

Experiment [2] relates to HT-29. The experiment in a line: Inhibition of cell surface expression of CD133 in human HT-29 cells at 10 uM by flow cytometric analysis relative to control. Format: functional. The method in brief: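 HT-29 cells exposed to compound at 10 µM, then harvested, washed and stained with APC-conjugated anti-CD133 monoclonal antibody. Analysed by flow cytometry (BD LSR II), with debris and cell clusters excluded by forward- and side-scatter gating. Reported as % inhibition of […] relative to untreated cells; mean ± SD of three separate experiments.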

The source made the active and inactive calls. The calls are words filed in the database; no cut-off is given here.

Regarding `CCOc1ccc(C(=O)CSc2nc3ccccc3[nH]2)cc1`, in the experiment on HT-29 [1], the IC50 (in general, the point on the concentration scale where inhibition reaches its midpoint) is greater than 100 µM. Further, at 10 µM the inhibition in the experiment with HT-29 [2] was 55.1%.
As for `O=C(CSc1nc2ccccc2[nH]1)c1ccc(Br)cc1`, the IC50 in the experiment on HT-29 [1] was determined as 43 µM. Also, the inhibition (commonly the relative decrease from the control value, in per cent) with HT-29 [2] is “inactive”.
Take `O=c1[nH]cc(F)c(=O)[nH]1` [FLUOROURACIL]: in the experiment on HT-29 [1], the IC50 is 15.8 µM.
For `Cc1ccc(C(=O)CSc2nc3ccccc3[nH]2)cc1`, in the experiment with HT-29 [1], the IC50 is 34.5 µM. In addition, testing at 10 µM in the experiment with HT-29 [2] gave an inhibition of 40%.
For `O=C(CSc1nc2ccccc2[nH]1)c1cccs1` the same measures were 23.9 µM and 55.6%.
As to `O=C(CSc1nc2ccccc2[nH]1)c1ccc(O)cc1`, the IC50 in the experiment with HT-29 [1] came to 19.2 µM. Besides, the inhibition entry with HT-29 [2] is “inactive”.
For `O=C(CSc1nc2ccccc2[nH]1)c1ccc([N+](=O)[O-])cc1` the same measures were 57 µM and “inactive”.
`COc1ccc(C(=O)CSc2nc3ccccc3[nH]2)cc1OC`: the concentration for half-maximal inhibition (IC50) in the experiment with HT-29 [1] stood at 19.1 µM. In the experiment with HT-29 [2], this molecule yielded an inhibition at 10 µM of 52.6%.
The matching figures for `O=C(CSc1nc2ccccc2[nH]1)c1ccc2c(c1)OCO2`: 36.8 µM and 51.2%.
The matching figures for `COc1ccc(C(=O)CSc2nc3ccccc3[nH]2)c(OC)c1OC`: 18.8 µM and 50.1%.
For `COc1ccc(C(=O)CSc2nc3ccccc3[nH]2)cc1O` the same measures were 33 µM and 49.7%.
Take `O=C(CSc1nc2ccccc2[nH]1)c1ccccc1`: the concentration for half-maximal inhibition (IC50) in the experiment on HT-29 [1] is 38.5 µM. Also, in the experiment with HT-29 [2], the inhibition result is “inactive”.
Turning to `COc1ccc(C(=O)CSc2nc3ccccc3[nH]2)cc1`, the IC50 in the experiment on HT-29 [1] is 25.2 µM. The inhibition at 10 µM in the experiment on HT-29 [2] was 52.5%.
For `COc1ccccc1C(=O)CSc1nc2ccccc2[nH]1` the same measures were 36.1 µM and 34.9%.
On to `O=C(CSc1nc2ccccc2[nH]1)c1ccco1`, for which the IC50 with HT-29 [1] is 24.6 µM. Also, testing at 10 µM with HT-29 [2] gave an inhibition of 56.8%.
Take `O=C(CSc1nc2ccccc2[nH]1)c1ccc(F)cc1`: the 50% inhibitory concentration (IC50) with HT-29 [1] is 78.7 µM. Moreover, the inhibition entry in the experiment on HT-29 [2] was “inactive”.

The values above are taken from ChEMBL document CHEMBL3632599, “2-((Benzimidazol-2-yl)thio)-1-arylethan-1-ones: Synthesis, crystal study and cancer stem cells CD133 targeting potential” (Eur J Med Chem, 2015).
